# ChEMBL document CHEMBL3877245 (Eur J Med Chem, 2016)
# Calls of active or inactive are those of the source. The rule behind the calls is not given here.
# Legend:
# [1] = molecular target: Neuronal acetylcholine receptor; alpha3/beta4 (Rattus norvegicus, UniProt P04757+P12392); assay: Displacement of [3H]epibatidine from rat alpha3beta4 nAChR by liquid scintillation counting; assay type: protein-complex assay
# [2] = molecular target: Neuronal acetylcholine receptor; alpha3/beta2 (Rattus norvegicus, UniProt P04757+P12390); assay: Displacement of [3H]epibatidine from rat alpha3beta2 nAChR by liquid scintillation counting; assay type: protein-complex assay
# [3] = molecular target: Neuronal acetylcholine receptor; alpha2/beta2 (Rattus norvegicus, UniProt P12389+P12390); assay: Displacement of [3H]epibatidine from rat alpha2beta2 nAChR by liquid scintillation counting; assay type: protein-complex assay
# [4] = Displacement of [3H]epibatidine from rat forebrain alpha4beta2* nAChR by liquid scintillation counting
# [5] = molecular target: Neuronal acetylcholine receptor; alpha4/beta4 (Rattus norvegicus, UniProt P09483+P12392); assay: Displacement of [3H]epibatidine from rat alpha4beta4 nAChR by liquid scintillation counting; assay type: protein-complex assay
# [6] = molecular target: Neuronal acetylcholine receptor; alpha4/beta2 (Rattus norvegicus, UniProt P09483+P12390); assay: Displacement of [3H]epibatidine from rat alpha4beta2 nAChR by liquid scintillation counting; assay type: protein-complex assay
# [7] = molecular target: Neuronal acetylcholine receptor; alpha2/beta4 (Rattus norvegicus, UniProt P12389+P12392); assay: Displacement of [3H]epibatidine from rat alpha2beta4 nAChR by liquid scintillation counting; assay type: protein-complex assay
# [8] = molecular target: T1, Neuronal acetylcholine receptor; alpha4/beta2 (Homo sapiens, UniProt P17787+P43681); assay: Agonist activity at human alpha4beta2 nAChR expressed in human SH-EP1 cells after 9.5 mins by 86Rb+ efflux assay; assay type: cell-based
# [9] = molecular target: T1, Neuronal acetylcholine receptor; alpha4/beta2; assay: Agonist activity at human (alpha4beta2 )2beta2 expressed in human SH-EP1 cells after 9.5 mins by 86Rb+ efflux assay relative to carbamylcholine; assay type: cell-based
# [10] = Antidepressant activity in C57BL6 mouse at 10 mg/kg, ip administered 15 mins prior to testing by SmartCube automated system based method; assay type: functional, organism-based
# Summary of the method: (§1)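 Male C57 BL6 mice, group-housed 4 per cage, 22 °C, 12 h light-dark. Compound dissolved in water, given i.p. at 10 mL/kg, 15 min before automated SmartCube session; behaviour captured by digital video and classified by computer algorithms into a behavioural signature.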
# [11] = Agonist activity at alpha3beta4* nAChR in human SH-SY5Y cells after 9.5 mins by 86Rb+ efflux assay; assay type: cell-based
# Summary of the method: (§2)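 86Rb+ efflux: cells loaded with ~350,000 cpm 86Rb+ at least 4 h (typically overnight), rinsed with efflux buffer pH 7.4 (130 mM NaCl, 5.4 mM KCl, 2 mM CaCl2, 50 mM HEPES, 5 mM glucose). Test drug alone applied 9.5 min. Efflux normalized, after nonspecific subtraction, to specific efflux of fully efficacious carbamylcholine control; nonspecific defined with carbamylcholine plus mecamylamine; EC50 derived.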
# [12] = molecular target: T2, Acetylcholine receptor; alpha1/beta1/delta/gamma (Homo sapiens, UniProt P02708+P07510+P11230+Q07001); assay: Agonist activity at alpha1beta1gammadelta nAChR in human TE671/RD cells after 9.5 mins by 86Rb+ efflux assay; assay type: cell-based; summary of the method: as §2
# [13] = molecular target: T1, Neuronal acetylcholine receptor; alpha4/beta2; assay: Antagonist activity at human alpha4beta2 expressed in human SH-EP1 cells assessed as reduction in carbamylcholine induced 86Rb+ efflux preincubated for 10 mins followed by carbamylcholine addition measured after 5 mins by Cherenkov counting; assay type: cell-based
# Summary of the method: (§3)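 Same 86Rb+-loaded cells and pH 7.4 efflux buffer. Cells lysed in 0.1 M NaOH/0.1% SDS and Cerenkov counted. Specific efflux = total minus nonspecific (mecamylamine-blocked); inactivation IC50 derived from inhibition of carbamylcholine response.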
# [14] = Antagonist activity at alpha3beta4* in human SH-SY5Y cells assessed as reduction in carbamylcholine induced 86Rb+ efflux preincubated for 10 mins followed by carbamylcholine addition measured after 5 mins by Cherenkov counting; assay type: cell-based; summary of the method: as §3
# [15] = molecular target: T1, Neuronal acetylcholine receptor; alpha4/beta2; assay: Agonist activity at human (alpha4beta2 )2alpha4 expressed in human SH-EP1 cells after 9.5 mins by 86Rb+ efflux assay relative to carbamylcholine; assay type: cell-based
# [16] = molecular target: T2, Acetylcholine receptor; alpha1/beta1/delta/gamma; assay: Antagonist activity at alpha1beta1gammadelta nAChR in human TE671/RD cells assessed as reduction in carbamylcholine induced 86Rb+ efflux preincubated for 10 mins followed by carbamylcholine addition measured after 5 mins by Cherenkov counting; assay type: cell-based; summary of the method: as §3
# [17] = Antidepressant activity in po dosed BALB/cJ mouse assessed as decrease in immobility time administered 30 mins and measured over 6 mins by classical Porsolt's forced swim test; assay type: functional, organism-based
# Summary of the method: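 Male BALB/cJ mice, 8–10 weeks, dosed po in water (10 mL/kg) at 1 and 10 mg/kg; water vehicle, sertraline 20 mg/kg ip as positive control. 30 min later placed in 1 L beaker with 12 cm of 23 °C water; immobility recorded over 6-min trial, total time analysed by ANOVA.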
# [18] = Antidepressant activity in C57BL6 mouse at 5 mg/kg, ip administered 15 mins prior to testing by SmartCube automated system based method; assay type: functional, organism-based; summary of the method: as §1
# [19] = molecular target: alpha3beta4 nAChR (neuronal acetylcholine receptor alpha3/beta4) (Rattus norvegicus, UniProt P04757+P12392); assay: Displacement of [3H]epibatidine from rat alpha3beta4 nAChR at 10 uM by liquid scintillation counting; conditions: probe [3H]epibatidine
# alpha3beta4 nAChR (neuronal acetylcholine receptor alpha3/beta4), sequence (P04757 whole entry): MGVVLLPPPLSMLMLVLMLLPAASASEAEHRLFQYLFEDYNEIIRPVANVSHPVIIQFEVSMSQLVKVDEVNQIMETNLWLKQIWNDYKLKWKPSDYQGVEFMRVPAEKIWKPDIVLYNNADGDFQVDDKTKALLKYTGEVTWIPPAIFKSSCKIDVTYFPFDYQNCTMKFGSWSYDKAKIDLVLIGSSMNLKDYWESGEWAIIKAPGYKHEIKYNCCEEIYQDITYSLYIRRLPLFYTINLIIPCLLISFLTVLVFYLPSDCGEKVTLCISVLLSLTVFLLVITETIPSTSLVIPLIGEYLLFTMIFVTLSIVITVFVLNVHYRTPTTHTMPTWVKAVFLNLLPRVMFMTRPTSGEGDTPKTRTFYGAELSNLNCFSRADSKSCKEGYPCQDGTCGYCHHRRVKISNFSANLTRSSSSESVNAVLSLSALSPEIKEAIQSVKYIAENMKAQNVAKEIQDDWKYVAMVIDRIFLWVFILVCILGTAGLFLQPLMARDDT
# alpha3beta4 nAChR (neuronal acetylcholine receptor alpha3/beta4), sequence (P12392 whole entry): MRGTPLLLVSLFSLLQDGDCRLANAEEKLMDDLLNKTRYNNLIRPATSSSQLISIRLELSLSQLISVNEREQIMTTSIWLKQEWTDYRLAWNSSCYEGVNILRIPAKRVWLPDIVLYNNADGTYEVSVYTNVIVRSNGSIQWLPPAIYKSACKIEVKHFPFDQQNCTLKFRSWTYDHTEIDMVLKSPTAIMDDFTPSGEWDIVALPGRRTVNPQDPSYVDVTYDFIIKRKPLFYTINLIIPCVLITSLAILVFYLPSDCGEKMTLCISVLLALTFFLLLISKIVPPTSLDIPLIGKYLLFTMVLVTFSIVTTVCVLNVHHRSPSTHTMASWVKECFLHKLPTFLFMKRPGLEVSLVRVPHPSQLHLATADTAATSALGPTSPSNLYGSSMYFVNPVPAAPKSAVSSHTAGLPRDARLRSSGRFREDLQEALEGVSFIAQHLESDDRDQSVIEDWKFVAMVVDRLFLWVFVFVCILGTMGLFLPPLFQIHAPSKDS
# Neuronal acetylcholine receptor; alpha3/beta4, sequence (P04757 whole entry): as the sequence (P04757 whole entry) above
# Neuronal acetylcholine receptor; alpha3/beta4, sequence (P12392 whole entry): as the sequence (P12392 whole entry) above
# Neuronal acetylcholine receptor; alpha3/beta2, sequence (P04757 whole entry): as the sequence (P04757 whole entry) above
# Neuronal acetylcholine receptor; alpha3/beta2, sequence (P12390 whole entry): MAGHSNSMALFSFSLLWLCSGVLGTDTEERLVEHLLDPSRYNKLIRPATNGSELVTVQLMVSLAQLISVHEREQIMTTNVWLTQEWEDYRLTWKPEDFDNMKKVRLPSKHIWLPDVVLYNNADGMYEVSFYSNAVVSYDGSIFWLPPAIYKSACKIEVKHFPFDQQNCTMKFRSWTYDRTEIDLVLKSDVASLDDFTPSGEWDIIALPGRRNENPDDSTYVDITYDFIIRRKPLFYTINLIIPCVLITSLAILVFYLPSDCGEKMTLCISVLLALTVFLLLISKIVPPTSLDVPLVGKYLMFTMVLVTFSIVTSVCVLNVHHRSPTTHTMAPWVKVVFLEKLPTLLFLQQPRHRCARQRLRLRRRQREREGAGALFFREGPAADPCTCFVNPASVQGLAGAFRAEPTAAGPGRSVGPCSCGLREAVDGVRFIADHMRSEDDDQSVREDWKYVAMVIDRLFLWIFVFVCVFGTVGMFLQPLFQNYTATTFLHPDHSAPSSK
# T1 sequence (P17787 whole entry): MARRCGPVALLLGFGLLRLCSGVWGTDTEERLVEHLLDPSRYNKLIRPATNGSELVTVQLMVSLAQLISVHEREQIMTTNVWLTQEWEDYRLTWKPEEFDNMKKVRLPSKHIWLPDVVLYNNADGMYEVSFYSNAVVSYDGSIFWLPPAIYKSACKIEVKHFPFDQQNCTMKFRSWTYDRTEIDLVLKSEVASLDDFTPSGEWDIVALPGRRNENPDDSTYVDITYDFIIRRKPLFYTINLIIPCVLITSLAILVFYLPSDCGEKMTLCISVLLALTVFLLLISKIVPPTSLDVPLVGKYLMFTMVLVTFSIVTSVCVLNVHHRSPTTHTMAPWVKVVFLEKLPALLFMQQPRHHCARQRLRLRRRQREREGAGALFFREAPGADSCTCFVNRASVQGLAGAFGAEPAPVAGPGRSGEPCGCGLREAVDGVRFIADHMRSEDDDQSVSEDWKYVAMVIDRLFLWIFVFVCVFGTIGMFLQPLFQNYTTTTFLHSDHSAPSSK
# T1 sequence (P43681 whole entry): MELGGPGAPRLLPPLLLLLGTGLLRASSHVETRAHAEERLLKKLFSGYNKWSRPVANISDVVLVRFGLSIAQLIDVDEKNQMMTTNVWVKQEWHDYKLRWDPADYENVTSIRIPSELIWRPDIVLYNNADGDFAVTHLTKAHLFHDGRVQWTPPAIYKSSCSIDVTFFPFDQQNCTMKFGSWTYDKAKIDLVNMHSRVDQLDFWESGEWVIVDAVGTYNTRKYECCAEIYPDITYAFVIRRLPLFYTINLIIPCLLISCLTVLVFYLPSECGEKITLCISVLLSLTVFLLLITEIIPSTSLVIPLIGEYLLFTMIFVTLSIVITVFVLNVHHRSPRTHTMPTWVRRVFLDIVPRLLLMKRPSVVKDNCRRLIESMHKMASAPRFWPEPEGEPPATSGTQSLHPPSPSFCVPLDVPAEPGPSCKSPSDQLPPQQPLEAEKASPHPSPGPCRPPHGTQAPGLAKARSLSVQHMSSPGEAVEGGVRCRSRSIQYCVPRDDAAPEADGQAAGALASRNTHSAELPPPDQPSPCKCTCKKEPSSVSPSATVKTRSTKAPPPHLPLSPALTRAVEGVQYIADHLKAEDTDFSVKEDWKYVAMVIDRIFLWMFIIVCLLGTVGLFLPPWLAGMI
# Neuronal acetylcholine receptor; alpha2/beta4, sequence (P12389 whole entry): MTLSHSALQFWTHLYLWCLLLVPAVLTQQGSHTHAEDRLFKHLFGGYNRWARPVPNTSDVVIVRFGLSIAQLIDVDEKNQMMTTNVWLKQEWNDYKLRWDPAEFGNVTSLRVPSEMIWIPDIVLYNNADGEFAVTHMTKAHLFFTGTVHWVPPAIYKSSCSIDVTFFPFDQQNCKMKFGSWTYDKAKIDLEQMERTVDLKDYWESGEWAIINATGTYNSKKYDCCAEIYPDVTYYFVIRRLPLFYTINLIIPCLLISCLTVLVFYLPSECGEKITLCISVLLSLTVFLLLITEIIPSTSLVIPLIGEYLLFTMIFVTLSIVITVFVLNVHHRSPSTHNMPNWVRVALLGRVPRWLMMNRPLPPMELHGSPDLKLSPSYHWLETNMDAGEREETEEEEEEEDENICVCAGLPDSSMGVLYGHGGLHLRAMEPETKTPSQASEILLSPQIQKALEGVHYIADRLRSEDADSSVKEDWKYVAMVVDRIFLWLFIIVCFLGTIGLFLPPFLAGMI
# Neuronal acetylcholine receptor; alpha2/beta4, sequence (P12392 whole entry): as the sequence (P12392 whole entry) above
# Neuronal acetylcholine receptor; alpha2/beta2, sequence (P12389 whole entry): as the sequence (P12389 whole entry) above
# Neuronal acetylcholine receptor; alpha2/beta2, sequence (P12390 whole entry): as the sequence (P12390 whole entry) above
# Neuronal acetylcholine receptor; alpha4/beta2 (Rattus norvegicus, UniProt P09483+P12390), sequence (P09483 whole entry): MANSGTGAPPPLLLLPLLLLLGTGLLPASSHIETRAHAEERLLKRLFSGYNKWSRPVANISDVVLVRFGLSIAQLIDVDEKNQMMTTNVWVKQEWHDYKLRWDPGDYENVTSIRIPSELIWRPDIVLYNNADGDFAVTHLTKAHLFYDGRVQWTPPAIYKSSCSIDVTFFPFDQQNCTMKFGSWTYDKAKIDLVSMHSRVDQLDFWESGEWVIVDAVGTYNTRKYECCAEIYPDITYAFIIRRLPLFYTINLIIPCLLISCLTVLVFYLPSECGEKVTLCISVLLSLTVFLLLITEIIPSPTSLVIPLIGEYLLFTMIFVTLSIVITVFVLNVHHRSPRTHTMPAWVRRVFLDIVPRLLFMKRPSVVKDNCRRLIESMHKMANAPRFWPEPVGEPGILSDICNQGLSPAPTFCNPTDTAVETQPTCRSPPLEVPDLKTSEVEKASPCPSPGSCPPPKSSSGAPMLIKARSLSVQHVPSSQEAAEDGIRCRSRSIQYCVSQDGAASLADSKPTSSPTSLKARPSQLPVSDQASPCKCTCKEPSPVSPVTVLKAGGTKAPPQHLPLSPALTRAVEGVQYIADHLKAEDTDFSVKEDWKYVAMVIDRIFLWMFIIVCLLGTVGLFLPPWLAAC
# Neuronal acetylcholine receptor; alpha4/beta2 (Rattus norvegicus, UniProt P09483+P12390), sequence (P12390 whole entry): as the sequence (P12390 whole entry) above
# Neuronal acetylcholine receptor; alpha4/beta4, sequence (P09483 whole entry): as the sequence (P09483 whole entry) above
# Neuronal acetylcholine receptor; alpha4/beta4, sequence (P12392 whole entry): as the sequence (P12392 whole entry) above
structure (smiles),measurement,setting,value
c1cncc(N2CCCNCC2)c1,Ki,[1],366 nM
same,Ki,[2],5.1 nM
same,Ki,[3],1.1 nM
same,Ki,[4],3.3 nM
same,Ki,[5],71.6 nM
same,Ki,[6],3.4 nM
same,Ki,[7],62 nM
OCCc1cc(-c2cncc(N3CCCNCC3)c2)on1,Ki,[1],8100 nM
same,EC50,[8],30.9 nM
same,Ki,[2],42 nM
same,Efficacy,[9],58%
same,Ki,[3],0.8 nM
same,Activity,[10],Active
same,EC50,[11],> 10000 nM
same,EC50,[12],> 10000 nM
same,Ki,[4],3.5 nM
same,Ki,[5],67.6 nM
same,Efficacy,[13],68%
same,IC50,[13],50.8 nM
same,Ki,[6],0.8 nM
same,IC50,[14],> 10000 nM
same,Ki,[7],331 nM
same,Efficacy,[15],-5%
same,IC50,[16],> 10000 nM
COCC[C@@H]1C[C@H]1c1cncc(N2CCCNCC2)c1,Ki,[1],> 10000 nM
same,EC50,[8],17.1 nM
same,Ki,[2],15.8 nM
same,Efficacy,[9],63%
same,Ki,[3],0.3 nM
same,Activity,[10],Active
same,EC50,[11],> 10000 nM
same,EC50,[12],> 10000 nM
same,Ki,[4],2.7 nM
same,Ki,[5],168 nM
same,Efficacy,[13],79%
same,IC50,[13],15.7 nM
same,Ki,[6],0.5 nM
same,IC50,[14],> 10000 nM
same,Ki,[7],256 nM
same,Efficacy,[15],-5.6%
same,IC50,[16],> 10000 nM
COCC[C@@H]1C[C@H]1c1cncc(N2C[C@@H]3C[C@H]2CN3)c1,Ki,[2],617 nM
same,Ki,[3],43.1 nM
same,EC50,[11],> 10000 nM
same,EC50,[12],> 10000 nM
same,Ki,[5],8450 nM
same,IC50,[14],> 10000 nM
same,IC50,[16],> 10000 nM
COCC[C@H]1C[C@@H]1c1cncc(N2CCCNCC2)c1,Activity,[17],Dose-dependent effect
same,Ki,[1],> 10000 nM
same,EC50,[8],15.9 nM
same,Ki,[2],17 nM
same,Efficacy,[9],81%
same,Ki,[3],0.3 nM
same,EC50,[11],> 10000 nM
same,Activity,[18],Active
same,EC50,[12],> 10000 nM
same,Ki,[4],2.7 nM
same,Ki,[5],151 nM
same,Efficacy,[13],74%
same,IC50,[13],16 nM
same,Ki,[6],0.7 nM
same,IC50,[14],> 10000 nM
same,Ki,[7],460 nM
same,Efficacy,[15],-9.3%
same,IC50,[16],> 10000 nM
CN1CCCN(c2cncc(-c3cc(CCO)no3)c2)CC1,Ki,[2],1040 nM
same,Ki,[3],46.3 nM
same,EC50,[11],> 10000 nM
same,EC50,[12],> 10000 nM
same,inhibition at 10 µM,[19],< 50%
same,Ki,[5],4940 nM
same,IC50,[14],> 10000 nM
same,Ki,[7],> 10000 nM
same,IC50,[16],> 10000 nM
COCC[C@H]1C[C@@H]1c1cncc(N2C[C@@H]3C[C@H]2CN3)c1,Ki,[2],141 nM
same,Ki,[3],3.1 nM
same,EC50,[11],> 10000 nM
same,EC50,[12],> 10000 nM
same,Ki,[5],1340 nM
same,IC50,[14],> 10000 nM
same,Ki,[7],4810 nM
same,IC50,[16],> 10000 nM
COCC[C@H]1C[C@@H]1c1cncc(N2CCCN(C)CC2)c1,EC50,[8],> 1000 nM
same,pEC50,[8]; sh-ep1,< 6
same,Ki,[2],681 nM
same,Ki,[3],18.1 nM
same,EC50,[11],> 10000 nM
same,EC50,[12],> 10000 nM
same,Ki,[4],33.8 nM
same,Ki,[5],4810 nM
same,IC50,[13],> 1000 nM
same,pIC50,[13]; sh-ep1,< 6
same,Ki,[6],25.4 nM
same,IC50,[14],> 10000 nM
same,IC50,[16],> 10000 nM
c1cncc(N2CC3CC2CN3)c1 (stereo not drawn),Ki,[1],64.6 nM
same,Ki,[2],3.1 nM
same,Ki,[3],0.3 nM
same,Ki,[4],0.8 nM
same,Ki,[5],7.7 nM
same,Ki,[6],1 nM
same,Ki,[7],15.2 nM
